In ChEMBL document CHEMBL1125675, “Synthesis and in vitro biological activity of new deaza analogues of folic acid, aminopterin, and methotrexate with an L-ornithine side chain” (J Med Chem, 1991):

What was measured:
[1] = Inhibitory activity against growth of WI-L2 human leukemic cells; conditions: WIL2
[2] = system: L1210; assay: Inhibitory activity against growth of L1210 murine leukemic cells; type: functional, cell-based; conditions: Mus musculus
Outline: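 Growth inhibition was measured by an adapted tetrazolium salt method after 48-h exposure. Cells were grown in RPMI 1640 with 10% fetal bovine serum plus antibiotics. Results are expressed as IC50.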

[3] = molecular target: T1, Dihydrofolate reductase (Homo sapiens, UniProt P00374); assay: Inhibition of dihydrofolate reductase(DHFR) enzyme from human leukemic lymphoblasts.
T1 sequence (P00374 whole entry): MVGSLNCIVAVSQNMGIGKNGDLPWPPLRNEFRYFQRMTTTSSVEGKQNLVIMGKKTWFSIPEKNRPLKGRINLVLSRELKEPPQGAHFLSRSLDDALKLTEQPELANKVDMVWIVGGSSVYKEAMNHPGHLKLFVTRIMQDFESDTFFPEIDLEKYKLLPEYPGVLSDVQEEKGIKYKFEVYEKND
Outline: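 Spectrophotometric read-out at 340 nm. Enzyme was DHFR purified from human leukemic lymphoblasts (WI-L2/M4).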

IC50 [1] [µM]	IC50 [2] [µM]	IC50 [3] [µM]	Structure (SMILES)
2.6	–	–	NCCCC(NC(=O)c1ccc(NCc2cnc3nc(N)nc(N)c3n2)cc1)C(=O)O (centres undefined)
–	–	0.16	CN(Cc1cnc2nc(N)nc(N)c2n1)c1ccc(C(=O)NC(CCCN)C(=O)O)cc1 (centres undefined)
4.3	1.1	0.05	CN(Cc1cnc2nc(N)nc(N)c2n1)c1ccc(C(=O)NC(CCCNCC(=O)O)C(=O)O)cc1 (centres undefined)

More lines, now with the values behind:

Structure (SMILES)	IC50 [1] [µM]	IC50 [2] [µM]	IC50 [3] [µM]
NCCCC(NC(=O)c1ccc(NCc2cnc3nc(N)nc(O)c3c2)cc1)C(=O)O (centres undefined)	–	> 5	–
NCCCC(NC(=O)c1ccc(NCc2ccc3nc(N)nc(N)c3c2)cc1)C(=O)O (centres undefined)	0.18	0.28	–
NCCCC(NC(=O)c1ccc(NCc2ccc3nc(N)nc(N)c3n2)cc1)C(=O)O (centres undefined)	–	0.66	–
NCCCC(NC(=O)c1ccc(NCc2ccc3nc(N)nc(O)c3c2)cc1)C(=O)O (centres undefined)	–	> 5	0.75
NCCCC(NC(=O)c1ccc(NCc2cnc3nc(N)nc(N)c3c2)cc1)C(=O)O (centres undefined)	0.86	1.4	0.027
